Measurements pooled from the literature.
Protocols differ between the studies behind these lines. pEC50, pIC50: −log10 of the molar value.
Organism: Plasmodium falciparum
Observed: parasite growth
Method: SYBR Green

The pIC50 of `CCCCCNC[C@H](O)c1cc(Cl)cc2c1-c1ccc(Cl)cc1C2` is reported as 8.43 (W2; 48 h; drug-resistant strain, blood stage).
`C[C@@H]1CC[C@H]2[C@@H](C)C(=O)O[C@@H]3O[C@@]4(C)CC[C@@H]1[C@]32OO4` gave a pEC50 of 7.85 (72 h).
With `O[C@@H](CNCCN1CCN(C(c2ccccc2)c2ccccc2)CC1)c1cc(Cl)cc2c1-c1ccc(Cl)cc1C2` the pIC50 was 7.89 (W2; 48 h; drug-resistant strain, blood stage).
The pIC50 of `Cn1cc2c3c1C(=O)C(N)=CC3=[N+](C)CC2` is reported as 5.94 (3D7; blood stage).
`CC(C)C[C@H](NC(=O)[C@H](Cc1ccccc1)NC(=O)c1cnccn1)B(O)O` gave a pEC50 of 7.39 (DD2; blood stage).
For `CC(O)(CS(=O)(=O)c1ccc(F)cc1)C(=O)Nc1ccc(C#N)c(C(F)(F)F)c1` (stereo not shown), the pIC50 was under 5.00 (DD2; 48 h; drug-resistant strain, blood stage).
With `CCOCC(=O)N1CCC[C@H](C(=O)NCc2nc(-c3ccc(C#N)cc3)cs2)C1` the pEC50 was 8.21 (DD2; blood stage).
`CCCN(CCc1cccs1)[C@H]1CCc2c(O)cccc2C1` gave a pIC50 of 5.03 (DD2; 48 h; drug-resistant strain, blood stage).
With `COCC(=O)N1CCC[C@H](C(=O)NCc2nc(-c3ccc(C#N)cc3)cs2)C1` the pEC50 was 7.74 (DD2; 72 h; blood stage).
`C[N+]1=C2C=C(N)C(=O)c3[nH]cc(c32)CC1` has a pIC50 of 6.17 (W2; blood stage).
For `CCN(CC)CCCC(C)Nc1ccnc2cc(Cl)ccc12` (stereo not shown), the pIC50 was 6.45 (MDR; TM90; 72 h; drug-resistant strain, blood stage).
For `O[C@H](CN[C@H](COCC1CC1)Cc1ccccc1)c1cc(Cl)cc2c1-c1ccc(Cl)cc1C2`, the pIC50 was 8.55 (W2; 48 h; drug-resistant strain, blood stage).
`Cn1cc2c3c1C(=O)C(N)=CC3=NCC2` gave a pIC50 of 5.24 (W2; blood stage).
`COCC(=O)N1CCC[C@H](C(=O)NCc2nc(-c3ccccc3)cs2)C1` has a pEC50 of 7.16 (DD2; 72 h; blood stage).
`Cn1cc2c3c1C(=O)C(NCCc1ccc(O)cc1)=CC3=NCC2` gave a pIC50 of 5.48 (3D7; blood stage).
The pIC50 of `CCN(CC)CCCC(C)Nc1ccnc2cc(Cl)ccc12` (stereo not shown) is reported as 7.12 (DD2; 96 h; drug-resistant strain, blood stage).
`CCCCCCCNCC(O)c1cc(Cl)cc2c1-c1ccc(Cl)cc1C2` (racemic) has a pIC50 of 7.73 (W2; 48 h; drug-resistant strain, blood stage).
`O=C1c2[nH]cc3c2C(=NCC3)c2c(-c3ccc(O)cc3)c[nH]c21` gave a pIC50 of 5.68 (3D7; blood stage).
With `CCCCCCNCC(O)c1cc(Cl)cc2c1-c1ccc(Cl)cc1C2` (racemic) the pIC50 was 8.22 (W2; 48 h; drug-resistant strain, blood stage).
For `O=Cc1cn(Cc2cn(-c3ccnc4cc(Cl)ccc34)nn2)c2ccccc12`, the inhibition was 24.5% (3D7; 10 µM; blood stage).
For `O[C@H](CN1CCN(C(c2ccccc2)c2ccccc2)CC1)c1cc(Cl)cc2c1-c1ccc(Cl)cc1C2`, the pIC50 was 7.15 (W2; 48 h; drug-resistant strain, blood stage).
`C[N+]1=C2C=C(NCCc3ccc(O)cc3)C(=O)c3[nH]cc(c32)CC1` has a pIC50 of 7.55 (DD2; blood stage).
